Assay results: ChEMBL document CHEMBL3400126, “Benzo-fused lactams from a diversity-oriented synthesis (DOS) library as inhibitors of scavenger receptor BI (SR-BI)-mediated lipid uptake” (Bioorg Med Chem Lett, 2015)

Key:
CHO = test: Cytotoxicity against CHO cells after 24 hrs by CellTiterGlo assay; type: cell-based, Cricetulus griseus; conditions: chinese hamster
In short: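 IdlA[mSR-BI] cells (CHO overexpressing mouse SR-BI) incubated with compound for 24 h; cellular ATP levels read by CellTiter-Glo luminescence.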

[1] = target: T1, Scavenger receptor class B member 1 (Mus musculus, UniProt Q61009); test: Inhibition of mouse SR-B1 overexpressed in CHO cells assessed as inhibition of transfer of the fluorescent lipid DiI from HDL particles to cells after 3 hrs; type: cell-based
T1 sequence (Q61009 whole entry): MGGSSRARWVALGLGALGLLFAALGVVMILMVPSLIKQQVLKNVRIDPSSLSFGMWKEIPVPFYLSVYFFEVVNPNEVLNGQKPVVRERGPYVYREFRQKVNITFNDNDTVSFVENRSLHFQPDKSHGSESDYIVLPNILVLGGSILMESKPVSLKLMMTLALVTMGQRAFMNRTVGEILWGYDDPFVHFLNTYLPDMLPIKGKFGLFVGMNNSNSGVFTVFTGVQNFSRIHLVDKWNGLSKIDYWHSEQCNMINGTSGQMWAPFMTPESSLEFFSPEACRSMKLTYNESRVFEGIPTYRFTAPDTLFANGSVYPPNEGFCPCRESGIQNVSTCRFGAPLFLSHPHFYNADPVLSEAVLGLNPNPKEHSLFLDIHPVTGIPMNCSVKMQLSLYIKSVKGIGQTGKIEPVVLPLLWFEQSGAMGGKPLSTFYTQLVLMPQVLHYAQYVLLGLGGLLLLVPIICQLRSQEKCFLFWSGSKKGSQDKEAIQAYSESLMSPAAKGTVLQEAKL
In short: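 Primary assay: uptake of fluorescent lipid DiI from DiI-labeled HDL particles into IdlA[mSR-BI] cells, i.e. CHO cells overexpressing mouse SR-BI. Read-out is cell-associated DiI fluorescence. Compounds that quenched DiI-HDL fluorescence in a dose-dependent manner were excluded by counterscreen. 1 μM BLT-1 served as positive control.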

Structure (SMILES)	Activity (CHO)	IC50 [1] [µM]
COc1ccc(S(=O)(=O)N(C)C[C@@H]2Oc3ccc(NC(=O)Cc4cn(C)c5ccccc45)cc3C(=O)N([C@H](C)CO)C[C@H]2C)cc1	Non-toxic	2
C[C@@H]1CN([C@H](C)CO)C(=O)c2cc(NC(=O)CCCN(C)C)ccc2O[C@H]1CN(C)S(=O)(=O)c1ccc(Cl)cc1	Non-toxic	> 25
C[C@@H]1CN([C@H](C)CN)C(=O)c2cc(NC(=O)Cc3cn(C)c4ccccc34)ccc2O[C@H]1CN(C)S(=O)(=O)c1ccc(Cl)cc1	Non-toxic	> 25
COC[C@@H](C)N1C[C@@H](C)[C@H](CN(C)S(=O)(=O)c2ccc(Cl)cc2)Oc2ccc(NC(=O)NC(C)C)cc2C1=O	Non-toxic	8
C[C@@H]1CN([C@H](C)CO)C(=O)c2cc(NS(=O)(=O)c3ccc(F)cc3)ccc2O[C@H]1CN(C)S(=O)(=O)c1ccc(Cl)cc1	Non-toxic	14
C[C@@H]1CN([C@H](C)CO)C(=O)c2cc(NC(=O)C3CCCCC3)ccc2O[C@H]1CN(C)S(=O)(=O)c1cccc(Cl)c1	Non-toxic	–
COc1ccc(CN(C)C[C@@H]2Oc3ccc(NC(=O)Cc4cn(C)c5ccccc45)cc3C(=O)N([C@H](C)CO)C[C@H]2C)cc1	Non-toxic	2.6
C[C@@H]1CN([C@H](C)CO)C(=O)c2cc(NS(C)(=O)=O)ccc2O[C@H]1CN(C)S(=O)(=O)c1ccc(Cl)cc1	Non-toxic	1.6
C[C@@H]1CN([C@@H](C)CO)C(=O)c2cc(NC(=O)Cc3cn(C)c4ccccc34)ccc2O[C@H]1CN(C)S(=O)(=O)c1ccc(Cl)cc1	Non-toxic	0.91
C[C@@H]1CN([C@H](C)CO)C(=O)c2cc(NC(=O)Cc3cn(C)c4ccccc34)ccc2O[C@H]1CN(C)Cc1ccccc1	Non-toxic	1.6
C[C@@H]1CN([C@H](C)CO)C(=O)c2cc(NC(=O)Cc3cn(C)c4ccccc34)ccc2O[C@H]1CN(C)S(=O)(=O)c1ccc(F)cc1	Non-toxic	0.56
C[C@@H]1CN([C@H](C)CO)C(=O)c2cc(NC(=O)C3CCCCC3)ccc2O[C@H]1CN(C)S(=O)(=O)c1ccc(Cl)cc1	Non-toxic	0.054
C[C@@H]1CN([C@H](C)CO)C(=O)c2cc(NC(=O)C3CCCCC3)ccc2O[C@H]1CN(C)S(=O)(=O)c1ccccc1Cl	Non-toxic	0.18
CC(C)NC(=O)Nc1cccc2c1O[C@@H](CN(C)S(=O)(=O)c1ccc(Cl)cc1)[C@H](C)CN([C@H](C)CO)C2=O	Non-toxic	> 25
C[C@@H]1CN([C@H](C)CO)C(=O)c2cc(N(C)C)ccc2O[C@H]1CN(C)S(=O)(=O)c1ccc(Cl)cc1	Non-toxic	0.63
C[C@@H]1CN([C@H](C)CO)C(=O)c2cc(NC(=O)C3CC3)ccc2O[C@H]1CN(C)S(=O)(=O)c1ccc(Cl)cc1	Non-toxic	2.1
C[C@@H]1CN([C@H](C)CN(C)C)C(=O)c2cc(NC(=O)Cc3cn(C)c4ccccc34)ccc2O[C@H]1CN(C)S(=O)(=O)c1ccc(Cl)cc1	Non-toxic	> 25
C[C@@H]1CN([C@H](C)CO)C(=O)c2cc(NC(=O)Cc3cn(C)c4ccccc34)ccc2O[C@H]1CN(C)C(=O)Nc1ccccc1	Non-toxic	4.9
C[C@@H]1CN([C@H](C)CO)C(=O)c2cc(NC(=O)Cc3cn(C)c4ccccc34)ccc2O[C@H]1CN(C)C(=O)NC1CCCCC1	Non-toxic	9.2
C[C@@H]1CN([C@H](C)CO)C(=O)c2cc(NC(=O)C3CCCCC3)ccc2O[C@H]1CN(C)C(=O)c1ccc(Cl)cc1	Non-toxic	> 25
C[C@@H]1CN([C@H](C)CO)C(=O)c2cc(NC(=O)Cc3cn(C)c4ccccc34)ccc2O[C@H]1CN(C)Cc1ccc(C(F)(F)F)cc1	Non-toxic	0.65
C[C@@H]1CN([C@H](C)CO)C(=O)c2cc(NC(=O)NC3CCCCC3)ccc2O[C@H]1CN(C)S(=O)(=O)c1ccc(Cl)cc1	Non-toxic	0.35
C[C@@H]1CN([C@H](C)CO)C(=O)c2cc(NC(=O)Cc3cn(C)c4ccccc34)ccc2O[C@H]1CN(C)S(=O)(=O)c1cccs1	Non-toxic	2.4
C[C@H]1CN([C@@H](C)CO)C(=O)c2cc(NC(=O)Cc3cn(C)c4ccccc34)ccc2O[C@H]1CN(C)S(=O)(=O)c1ccc(Cl)cc1	Non-toxic	12.3

Structure (SMILES)	Activity (CHO)	IC50 [1] [µM]
C[C@@H]1CN([C@H](C)CO)C(=O)c2cc(NC(=O)Cc3cn(C)c4ccccc34)ccc2O[C@H]1CN(C)CC1CCCCC1	Non-toxic	9.2
C[C@@H]1CN([C@H](C)CO)C(=O)c2cc(NC(=O)Cc3cn(C)c4ccccc34)ccc2O[C@H]1CN(C)Cc1ccncc1	Non-toxic	1.3
C[C@@H]1CN([C@H](C)CO)C(=O)c2cc(NC(=O)CCC(F)(F)F)ccc2O[C@H]1CN(C)S(=O)(=O)c1ccc(Cl)cc1	Non-toxic	0.26
C[C@@H]1CN([C@H](C)CO)C(=O)c2cc(NC(=O)Nc3ccc(F)cc3)ccc2O[C@H]1CN(C)S(=O)(=O)c1ccc(Cl)cc1	Non-toxic	0.092
C[C@@H]1CN([C@H](C)CO)C(=O)c2cc(NC(=O)Cc3cn(C)c4ccccc34)ccc2O[C@H]1CN(C)S(C)(=O)=O	Non-toxic	9.9
C[C@@H]1CN([C@@H](C)CO)C(=O)c2cc(NC(=O)Cc3cn(C)c4ccccc34)ccc2O[C@@H]1CN(C)S(=O)(=O)c1ccc(Cl)cc1	Non-toxic	10
CNC[C@@H]1Oc2ccc(NC(=O)Cc3cn(C)c4ccccc34)cc2C(=O)N([C@H](C)CO)C[C@H]1C	Non-toxic	> 25
C[C@@H]1CN([C@H](C)CO)C(=O)c2cc(NS(=O)(=O)c3ccccc3)ccc2O[C@H]1CN(C)S(=O)(=O)c1ccc(Cl)cc1	Non-toxic	3.2
C[C@@H]1CN([C@H](C)CO)C(=O)c2cc(NC(=O)Cc3cn(C)c4ccccc34)ccc2O[C@H]1CN(C)Cc1ccc2c(c1)OCO2	Non-toxic	0.89
C[C@@H]1CN([C@H](C)CO)C(=O)c2cc(NC(=O)Cc3cn(C)c4ccccc34)ccc2O[C@@H]1CN(C)S(=O)(=O)c1ccc(Cl)cc1	Non-toxic	–
C[C@H]1CN([C@@H](C)CO)C(=O)c2cc(NC(=O)Cc3cn(C)c4ccccc34)ccc2O[C@@H]1CN(C)S(=O)(=O)c1ccc(Cl)cc1	Non-toxic	17.4
C[C@@H]1CN([C@H](C)CO)C(=O)c2cc(NC(=O)Cc3cn(C)c4ccccc34)ccc2O[C@H]1CN(C)Cc1ccc(Cl)c(Cl)c1	Non-toxic	> 25
CC(C)NC(=O)Nc1ccc2c(c1)C(=O)N(C(C)C)C[C@@H](C)[C@H](CN(C)S(=O)(=O)c1ccc(Cl)cc1)O2	Non-toxic	9.9
C[C@@H]1CN([C@H](C)CO)C(=O)c2cc(NC(=O)Cc3cn(C)c4ccccc34)ccc2O[C@H]1CN(C)C	Non-toxic	18
Cc1noc(C)c1S(=O)(=O)Nc1ccc2c(c1)C(=O)N([C@H](C)CO)C[C@@H](C)[C@H](CN(C)S(=O)(=O)c1ccc(Cl)cc1)O2	Non-toxic	0.19
C[C@@H]1CN([C@H](C)CO)C(=O)c2cc(NC(=O)Cn3cnnn3)ccc2O[C@H]1CN(C)S(=O)(=O)c1ccc(Cl)cc1	Non-toxic	10
C[C@@H]1CN([C@H](C)CO)C(=O)c2cc(NC(=O)C3CCOCC3)ccc2O[C@H]1CN(C)S(=O)(=O)c1ccc(Cl)cc1	Non-toxic	> 25
C[C@H](CO)N1C[C@H](C)[C@H](CN(C)S(=O)(=O)c2ccc(Cl)cc2)Oc2ccc(NC(=O)Cc3cn(C)c4ccccc34)cc2C1=O	Non-toxic	> 25
C[C@@H]1CN([C@H](C)CO)C(=O)c2cc(NC(=O)Cc3cn(C)c4ccccc34)ccc2O[C@H]1CN(C)S(=O)(=O)c1ccccc1	Non-toxic	0.22
C[C@@H]1CN([C@H](C)CO)C(=O)c2cc(NC(=O)Nc3ccccc3)ccc2O[C@H]1CN(C)S(=O)(=O)c1ccc(Cl)cc1	Non-toxic	> 25
COc1ccc(NC(=O)Nc2ccc3c(c2)C(=O)N([C@H](C)CO)C[C@@H](C)[C@H](CN(C)S(=O)(=O)c2ccc(Cl)cc2)O3)cc1	Non-toxic	0.3
Cc1noc(C)c1NC(=O)Nc1ccc2c(c1)C(=O)N([C@H](C)CO)C[C@@H](C)[C@H](CN(C)S(=O)(=O)c1ccc(Cl)cc1)O2	Non-toxic	7.1
C[C@@H]1CN([C@H](C)CO)C(=O)c2cc(NC(=O)CCN3CCOCC3)ccc2O[C@H]1CN(C)S(=O)(=O)c1ccc(Cl)cc1	Non-toxic	5
